Measured values: ChEMBL document CHEMBL4396876, “Antisulfatase, Osteogenic, and Anticancer Activities of Steroid Sulfatase Inhibitor EO-33 in Mice” (J Med Chem, 2019)

Columns and labels:
[1] = Plasma concentration in Balb/c mouse at 30 mg/kg, sc administered as single dose using MC/EtOH formulation measured after 24 hrs by LC-MS/MS analysis; format: ADME, organism-based
Procedure, shortened: (§1)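 Female Balb/c mice, fasted 8 h with free water, given a single dose in 0.1 mL vehicle: EO-33 dissolved in EtOH, then aqueous 0.4% methylcellulose added to a final 8% EtOH. Sacrificed under isoflurane at 1, 3, 7, 12 and 24 h (2–3 mice/group). Cardiac blood collected into K-EDTA and plasma stored at −80 °C. LC-MS/MS on 100 µL plasma. AUC0-24h taken from the five time points.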

[2] = Plasma concentration in Balb/c mouse at 10 mg/kg, sc administered as single dose using MC/EtOH formulation measured at 1 hr by LC-MS/MS analysis; format: ADME, organism-based; procedure, shortened: as §1
[3] = Toxicity in nu/nu Br athymic mouse xenografted with human E2S-stimulated MCF7 cells assessed as whitish deposit at injection site at 30 mg/kg, sc administered 6 days per week for 28 days using MC/EtOH formulation by TLC analysis; conditions: in vivo
[4] = Plasma concentration in Balb/c mouse at 10 mg/kg, sc administered as single dose using MC/EtOH formulation measured after 7 hrs by LC-MS/MS analysis; format: ADME, organism-based; procedure, shortened: as §1
[5] = Plasma concentration in Balb/c mouse at 2 mg/kg, sc administered as single dose using MC/EtOH formulation measured after 7 hrs by LC-MS/MS analysis; format: ADME, organism-based; procedure, shortened: as §1
[6] = AUC (0 to 24 hrs) in Balb/c mouse at 10 mg/kg, sc administered as single dose using MC/EtOH formulation by LC-MS/MS analysis; format: ADME, organism-based; design: dose 10 mg/kg, time < 24 hr, route subcutaneous; conditions: in vivo; procedure, shortened: as §1
[7] = Plasma concentration in Balb/c mouse at 30 mg/kg, sc administered as single dose using MC/EtOH formulation measured after 3 hrs by LC-MS/MS analysis; format: ADME, organism-based; procedure, shortened: as §1
Mus musculus [8] = experiment: Estrogenic activity in ovariectomized Balb/c mouse assessed as stimulation of uterine weight at 30 mg/kg, sc administered once daily from day 2 to 10 using MC/EtOH formulation measured on day 11; format: organism-based; conditions: in vivo
Procedure, shortened: (§2)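 Female Balb/c mice (15–20 g) ovariectomized under isoflurane, 5/group. Inhibitor given SC in 0.1 mL MC:EtOH (92:8) on days 2–10. E1S (2 µg/mouse, BID) or E1 (0.06 µg/mouse, ID) given SC on days 5–10. Vehicle controls included. Uterus dissected and weighed on day 11. Means ± SEM.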

Mus musculus [9] = experiment: Osteogenic activity in ovariectomized-induced C57BL/6 mouse model of osteoporosis assessed as recovery of tibia calcium content at 30 mg/kg, sc administered 6 days per week for 70 days using MC/EtOH formulation by Triple Quad ICP-MS analysis relative to control; format: functional
Procedure, shortened: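 Female C57BL/6 mice (63–70 days) ovariectomized under isoflurane; sham controls kept. 8/group, dosed SC in 0.1 mL MC:EtOH (92:8) for 70 days. Tibias excised and weighed (mg/g body weight). Calcium measured by ICP-MS after calcination at 600 °C for 6 h and HNO3 microwave digestion; expressed as mg/g tibia.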

[10] = AUC (0 to 24 hrs) in Balb/c mouse at 2 mg/kg, sc administered as single dose using MC/EtOH formulation by LC-MS/MS analysis; format: ADME, organism-based; design: dose 2 mg/kg, time < 24 hr, route subcutaneous; conditions: in vivo; procedure, shortened: as §1
[11] = Plasma concentration in Balb/c mouse at 30 mg/kg, sc administered as single dose using PG/DMSO formulation measured after 7 hrs by LC-MS/MS analysis; format: ADME, organism-based
Procedure, shortened: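 Female Balb/c mice, fasted 8 h, given a single dose in 0.1 mL of PG or sunflower oil holding a final 8% DMSO. Sacrificed under isoflurane at 7 h (2–3 mice/group). Cardiac blood collected into K-EDTA and plasma analysed by LC-MS/MS.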

Mus musculus [12] = experiment: In vivo inhibition of STS in sc-dosed ovariectomized Balb/c mouse assessed as reduction in E1S-stimulated uterus weight administered twice daily starting from day 2 to day 10 using MC/EtOH formulation and E1S addition on day 5 to 10 measured on day 11; format: functional, organism-based; procedure, shortened: as §2
[13] = Toxicity in ovariectomized-induced C57BL/6 mouse model of osteoporosis assessed as effect on body weight at 30 mg/kg, sc administered 6 days per week for 70 days using MC/EtOH formulation measured post last dose; format: organism-based; conditions: in vivo
Procedure, shortened: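 Female C57BL/6 mice, 63-70 days old, ovariectomized under isoflurane (sham-operated controls), randomized by weight into groups of 8. Treated SC in 0.1 mL MC:EtOH (92:8) over 70 days; sham and OVX controls received vehicle alone. Mice weighed at the end of the protocol before necropsy.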

[14] = Toxicity in nu/nu Br athymic mouse xenografted with human […] MCF7 cells assessed as effect on body weight at 30 mg/kg, sc administered 6 days per week for […] using MC/EtOH formulation measured 3 hrs post-last dose; format: organism-based; conditions: in vivo
Procedure, shortened: (§3)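 MCF-7 cells (grown in DME-F12 with 5% FBS and 1 nM estradiol) inoculated SC at 4.1 x 10^6 cells in 30% Matrigel into both flanks of bilaterally ovariectomized nude mice, three days after surgery; E2S 50 µg/mouse SC three times weekly. Test agent SC 6 days/week in 0.1 mL MC:EtOH (92:8) for 28 days; vehicle-only controls. Mice weighed and killed 3 h after last dose; livers removed.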

Mus musculus [15] = experiment: Anti-estrogenic activity in ovariectomized Balb/c mouse assessed as reversal of E1-induced estrogenic effect at 30 mg/kg, sc administered once daily starting from day 2 to day 10 using MC/EtOH formulation and E1 addition on day 5 to 10 measured on day 11; format: organism-based; conditions: in vivo; procedure, shortened: as §2
[16] = AUC (0 to 24 hrs) in Balb/c mouse at 30 mg/kg, sc administered as single dose using MC/EtOH formulation by LC-MS/MS analysis; format: ADME, organism-based; design: dose 30 mg/kg, time < 24 hr, route subcutaneous; conditions: in vivo; procedure, shortened: as §1
Mus musculus [17] = experiment: In vivo inhibition of STS in ovariectomized Balb/c mouse assessed as reduction in E1S-stimulated uterus weight at 15 mg/kg, sc administered twice daily starting from day 2 to day 10 using MC/EtOH formulation and E1S addition on day 5 to 10 measured on day 11 relative to control; format: functional; procedure, shortened: as §2
Mus musculus [18] = experiment: In vivo inhibition of STS in ovariectomized Balb/c mouse assessed as reduction in E1S-stimulated uterus weight at 30 mg/kg, sc administered once daily starting from day 2 to day 10 using MC/EtOH formulation and E1S addition on day 5 to 10 measured on day 11 relative to control; format: functional; procedure, shortened: as §2
[19] = Toxicity in nu/nu Br athymic mouse xenografted with human […]-stimulated MCF7 cells assessed as effect on liver at 30 mg/kg, sc administered 6 days per week for […] using MC/EtOH formulation measured 3 hrs post-last dose by necropsy analysis; format: organism-based; conditions: in vivo; procedure, shortened: as §3
[20] = Plasma concentration in Balb/c mouse at 30 mg/kg, sc administered as single dose using MC/EtOH formulation measured at 1 hr by LC-MS/MS analysis; format: ADME, organism-based; procedure, shortened: as §1
[21] = Plasma concentration in Balb/c mouse at 10 mg/kg, sc administered as single dose using MC/EtOH formulation measured after 3 hrs by LC-MS/MS analysis; format: ADME, organism-based; procedure, shortened: as §1

concentration at 24 h [1]: 13 ng/mL | concentration at 1 h [2]: 2600 ng/mL | concentration at 7 h [4]: 15 ng/mL | concentration at 7 h [5]: 1 ng/mL | AUC(0-t) at 24 h [6]: 5200 ng·h/mL | concentration at 3 h [7]: 2190 ng/mL | AUC(0-t) at 24 h [10]: 1130 ng·h/mL | concentration at 7 h [11]: 381 ng/mL | AUC(0-t) at 24 h [16]: 13500 ng·h/mL | concentration at 1 h [20]: 2600 ng/mL | concentration at 3 h [21]: 398 ng/mL
SMILES: Cc1ccc(CN(Cc2ccc(C(=O)N3CCc4ccc(OS(N)(=O)=O)cc4C3)cc2)Cc2ccco2)s1
Activity [3]: Toxic | Activity (Mus musculus [8]): Non-Toxic | Activity (Mus musculus [9]): 71% | inhibition (Mus musculus [12]): Dose-dependent effect | Activity [13]: Non-Toxic | Activity [14]: Non-Toxic | Activity (Mus musculus [15]): Non-Toxic | inhibition in vivo at 15 mg/kg (Mus musculus [17]): 49% | inhibition in vivo at 30 mg/kg (Mus musculus [18]): 42% | Activity [19]: Non-Toxic
